Experimental data reported in ChEMBL document CHEMBL1135197, “The synthesis and biological evaluation of a series of potent dual inhibitors of farnesyl and geranyl-Geranyl protein transferases” (Bioorg Med Chem Lett, 2002).
“And” between values parts separate entries of the source, which are not always exact repeats. Equal entries are not always repeated.

How the values were obtained:
[1] = target: T1, Geranylgeranyl transferase type I (Homo sapiens, UniProt P49354+P53609); assay: (§1) Inhibition of [1-3H]-GGPP incorporation into biotinylated K4B-Ras peptide by geranylgeranyl transferase in the presence of 5 mM ATP; type: protein-complex assay
Outline: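 Scintillation proximity assay: GGPTase reaction of [1-3H]GGPP with a biotinylated peptide of the K4B-Ras C-terminus at several inhibitor concentrations. IC50 is the concentration cutting radiolabel incorporation by 50% relative to uninhibited controls. Values are the mean of at least two determinations.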

[2] = target: T2, Protein farnesyltransferase (Homo sapiens, UniProt P49354+P49356); assay: Inhibitor of Farnesyl protein transferase (FTPase) required to reduce radiolabel [1-3H] incorporation by 50%; type: protein-complex assay
Outline: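 Purified recombinant FPTase transfers [1-3H]FPP onto a recombinant protein substrate carrying the K-ras C-terminus. IC50 is the inhibitor concentration that lowers radiolabel incorporation by 50% relative to uninhibited controls. Values are the mean of at least two determinations.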

[3] = target: T1, Geranylgeranyl transferase type I; assay: as §1; type: protein-complex assay; remark: listed apart in the source
Outline: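 Scintillation proximity assay: GGPTase reaction of [1-3H]GGPP with a biotinylated peptide of the K4B-Ras C-terminus at several inhibitor concentrations. Values are the mean of at least two determinations.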

[4] = target: T2, Protein farnesyltransferase; assay: The concentration required to displace 50% of a highly potent radiolabeled FPTase inhibitor; type: protein-complex assay
[5] = target: T2, Protein farnesyltransferase; assay: Inhibition of Farnesyl protein transferase radiolabel [1-3H] incorporation; type: protein-complex assay
[6] = target: T2, Protein farnesyltransferase; assay: Displacement of radiolabeled farnesyl transferase inhibitor; type: protein-complex assay
[7] = target: T1, Geranylgeranyl transferase type I; assay: Inhibition of geranylgeranylation of C-terminal CAAX sequence of Rap 1a in PSN-1 cells; type: functional, cell-based
Outline: (§2)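 PSN-1 cells; the read-out is inhibition of geranylgeranylation at the C-terminal CAAX sequence of Rap 1a, reported as EC50. Values are the mean of at least two determinations.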

[8] = target: T1, Geranylgeranyl transferase type I; assay: Inhibition of geranylgeranylation of the C-terminal CAAX sequence of Rap 1a in PSN-1 cells; type: functional, cell-based; outline: as §2

Row | SMILES | IC50 [1] [nM] | IC50 [2] [nM] | IC50 [3] [nM] | IC50 [4] | IC50 [5] [nM] | IC50 [6] [nM] | EC50 [7] [nM] | EC50 [8] [nM]
1 | N#Cc1ccc(Cn2cncc2CN2CCN(C(=O)OCc3ccc4c(c3)OCO4)CC2)cc1 | 121 | 102 |  |  |  |  |  | 
2 | Cc1ccccc1COC(=O)N1CCN(Cc2cncn2Cc2ccc(C#N)cc2)CC1 |  | 6.4 | 9.1 | 62.9 nM |  |  |  | 
3 | COCc1ccccc1COC(=O)N1CCN(Cc2cnc(C)n2Cc2ccc(C#N)cc2)CC1 |  |  | 178 |  | 17 | 3.17 | 680 | 
4 | Cc1ncc(CN2CCN(C(=O)OCc3ccccc3)CC2)n1Cc1ccc(C#N)cc1 | 789 | 19 |  |  |  |  |  | 
5 | COc1ncccc1COC(=O)N1CCN(Cc2cncn2Cc2ccc(C#N)cc2)CC1 | 48 | 18 |  | 13 nM |  |  |  | 
6 | N#Cc1ccc(Cn2cncc2CN2CCN(C(=O)OCc3cccc4c3OCO4)CC2)cc1 | 19.8 | 15.5 |  | 10.9 nM |  |  |  | 
7 | N#Cc1ccc(Cn2cncc2CN2CCN(C(=O)OCc3ccccc3Cl)CC2)cc1 | 0.68 | 6.8 |  | 7.95 nM |  |  |  | 
8 | Cc1ncc(CN2CCN(C(=O)OCc3ccccc3OC(F)(F)F)CC2)n1Cc1ccc(C#N)cc1 |  |  | 53 |  | 0.33 | 0.34 | 660 | 
9 | N#Cc1ccc(Cn2cncc2CN2CCN(C(=O)OCc3cccc(OC(F)(F)F)c3)CC2)cc1 | 74 | 13.4 |  | 12.1 nM |  |  |  | 
10 | CS(=O)(=O)c1ccccc1COC(=O)N1CCN(Cc2cncn2Cc2ccc(C#N)cc2)CC1 | 18 | 99 |  |  |  |  |  | 
11 | Cc1cccc(COC(=O)N2CCN(Cc3cncn3Cc3ccc(C#N)cc3)CC2)c1 | 76 | 34 |  | 166 nM |  |  |  | 
12 | COCc1ccccc1COC(=O)N1CCN(Cc2cncn2Cc2ccc(C#N)cc2)CC1 | 0.32 | 6.1 |  | 9.1 nM |  |  |  | 

The remaining compounds from weak to strong by IC50 [2], led by results:

Row | IC50 [1] [nM] | IC50 [2] [nM] | IC50 [3] [nM] | IC50 [4] | IC50 [5] [nM] | IC50 [6] [nM] | EC50 [7] [nM] | EC50 [8] [nM] | SMILES
13 | 8.7 | 5 |  | 8.67 nM |  |  |  |  | CCOc1ncccc1COC(=O)N1CCN(Cc2cncn2Cc2ccc(C#N)cc2)CC1
14 | 0.84 | 3.1 |  | 4 nM and 27 nM |  |  |  |  | COc1ccccc1COC(=O)N1CCN(Cc2cncn2Cc2ccc(C#N)cc2)CC1
15 | 4.82 | 2.5 |  | 0.85 nM |  |  |  | 50 | N#Cc1ccc(Cn2cncc2CN2CCN(C(=O)OCc3ccccc3CC(F)(F)F)CC2)cc1
16 | 0.32 | 1.6 |  | 4.52 nM |  |  |  | 71 | CCOc1ccccc1COC(=O)N1CCN(Cc2cncn2Cc2ccc(C#N)cc2)CC1
17 | 80 | 1.5 |  | 1.13 nM |  |  |  |  | CCOc1ccccc1COC(=O)N1CCN(Cc2cnc(C)n2Cc2ccc(C#N)cc2)CC1
18 | 0.16 | 0.36 |  | 2.2 nM |  |  |  | 18 | N#Cc1ccc(Cn2cncc2CN2CCN(C(=O)OCc3ccccc3OC(F)(F)F)CC2)cc1
